Compound activity as filed in PubChem BioAssay.
dFosB activator = activators of delta FosB homodimer, primary screen, biochemical, fluorescence polarization, TAMRA-CDK5 oligo, single point. Protein FosB (Mus musculus), P13346. purified delta FosB; percent of positive-control signal above neutral wells. activation, % at 25 µM. 340,000 compounds, 0.99% hits. AID 493131, 2011;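 active = mean activation above about 17%, with every replicate also reaching it, limit read from the data, passing the limit was not always enough; inconclusive = only one of the two conditions met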
SR-BI DiI inh = inhibitors of SR-BI mediated HDL lipid uptake, primary screen, ldlA[mSR-BI] cells, fluorescence, single point; inhibition, % at 12.5 µM; Scavenger receptor class B member 1 (Mus musculus), Q61009; ldlA[mSR-BI] CHO cells, DiI-HDL uptake fluorescence, 3 h; 320,000 compounds, 0.96% hits;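 active = mean replicate inhibition of at least 70% and a set share of replicates each scoring 70 or more; inconclusive = meets just one of the two criteria; inactive = fails both criteria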
Target sequence (Q61009 whole entry, looked up): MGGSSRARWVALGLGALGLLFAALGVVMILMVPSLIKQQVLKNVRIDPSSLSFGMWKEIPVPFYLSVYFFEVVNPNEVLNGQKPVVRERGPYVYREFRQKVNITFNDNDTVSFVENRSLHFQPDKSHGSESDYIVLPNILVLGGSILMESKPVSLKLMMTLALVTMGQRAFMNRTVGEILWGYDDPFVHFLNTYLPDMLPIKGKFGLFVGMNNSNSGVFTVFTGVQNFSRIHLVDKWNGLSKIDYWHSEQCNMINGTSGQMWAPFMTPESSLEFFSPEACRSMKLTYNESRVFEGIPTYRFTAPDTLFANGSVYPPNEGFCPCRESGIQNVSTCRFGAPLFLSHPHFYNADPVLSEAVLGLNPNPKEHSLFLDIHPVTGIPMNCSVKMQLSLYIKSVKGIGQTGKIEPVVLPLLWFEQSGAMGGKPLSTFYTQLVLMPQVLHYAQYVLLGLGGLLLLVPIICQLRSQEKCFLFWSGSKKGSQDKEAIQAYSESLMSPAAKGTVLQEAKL
SR-BI uptake up = activators of SR-BI mediated DiI-HDL uptake, primary screen, ldlA[mSR-BI] CHO cells, DiI fluorescence. AID 504775, 2011. 320,000 compounds, 0.096% hits. activation, % at 12.5 µM. 3 h; 100 = double the neutral-control signal;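 active = mean replicate activation of at least 60% and every replicate at or above 60%; inconclusive = mean or all-replicate condition met, but not both; inactive = mean below 60% and not all replicates reaching 60%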
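Test system: SR-BI-overexpressing, LDLR-lacking CHO cells; Also added: labelled HDL, 10 µg/mL; Measured by: bottom-read cell fluorescence after medium removal, ex 550/em 595 nm; Timing: 3 h uptake period with compound, 37 °C; Buffer or medium: F12, 0.5% BSA, 25 mM HEPES; Doses: single compound concentration, delivered by pin transfer.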
CAL PDZ FP-1 = CAL PDZ peptide-binding inhibitors, primary screen, biochemical, fluorescence polarization, Cer-tagged CAL PDZ, HTS; inhibition, % at 20 µM; Golgi-associated PDZ and coiled-coil motif-containing protein (Homo sapiens), Q9HD26; 330,000 compounds, 0.02% hits; purified CAL PDZ, TMR-peptide fluorescence polarization, 1 h;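 active = highest replicate inhibition of at least 40%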
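Material – purified CerCALP PDZ construct · Detection – FP readout, S and P plane fluorescence · Measure – percent inhibition from loss of millipolarization · Controls – unlabelled peptide for full inhibition, DMSO wells as neutral · Probe or stimulus – TMR-labelled reporter peptide T*-PRC34 bound in PDZ groove · Times – 1 h at RT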
CAL PDZ FP-2 = untagged CAL PDZ binding inhibitors, primary screen, biochemical, fluorescence polarization, HTS. Golgi-associated PDZ and coiled-coil motif-containing protein (Homo sapiens), Q9HD26. purified CAL PDZ, TMR-peptide fluorescence polarization, 1 h. inhibition, % at 24.9 µM. 300,000 compounds, 0.92% hits. AID 602252, 2012;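 active = mean inhibition of at least 30% with at least half of replicates also reaching 30%; inconclusive = no clear call, values can overlap the other calls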
Hits are given with their value; – = inactive; ? = inconclusive; · = no result given. A selection: hits, their analogues and other compounds. The true share with any hit is near 2.8%.

SMILES | dFosB activator | SR-BI DiI inh | SR-BI uptake up | CAL PDZ FP-1 | CAL PDZ FP-2
CC(=O)c1ccc(N2CCN(C(=O)c3ccc(S(=O)(=O)NCc4ccco4)cc3)CC2)cc1 | – | – | – | – | ·
Oc1ccccc1-c1cc(-c2ccc3c(c2)OCCO3)n[nH]1 | – | 78 | – | – | –
Cc1n[nH]c(C)c1CCN(C)Cc1cn(C)nc1-c1ccc2c(c1)OCCO2 | – | – | – | – | 102
Cc1ccccc1C1c2[nH]c3ccccc3c2C[C@H]2C(=O)N(C3CCN(Cc4ccccc4)CC3)CC(=O)N12 (stereo partly drawn) | 76 | – | – | – | –
COc1ccc(Cc2nnc(NC(=O)Nc3cccc(OC)c3)s2)cc1 | – | – | – | – | –
CCOC(=O)CSc1nc(N2CCOCC2)c2c(c1C#N)CC(C)(C)OC2 | – | – | 416 | – | –
Cc1ccc(NC(=O)Cc2noc3ccccc23)cc1 | – | – | – | – | –
Cc1ccccc1N(C(=O)c1csnn1)C(C(=O)NC1CCCC1)c1ccncc1 (stereo not drawn) | – | – | – | – | 33
COCCS(=O)(=O)N(Cc1ccccc1)[C@H](C(=O)OC)C(C)C | – | – | – | – | –
O=C(c1cc(-c2cccs2)nn1-c1ccccc1)N1CCN(S(=O)(=O)c2ccccc2)CC1 | – | – | – | – | –
COc1cc(C2c3[nH]c4ccccc4c3C[C@H]3C(=O)N(C4CC4)CC(=O)N23)ccc1OC(C)C (stereo partly drawn) | – | – | – | – | –
COc1ccc(C(=O)NC(=S)Nc2ccc3[nH]c(=O)[nH]c3c2)c(OC)c1 | – | – | – | – | –
N/C(=N\OC(=O)COc1ccc(Br)cc1Cl)c1cccnc1 | 20 | – | – | – | –
O=C(C1CCCC1)N1CCN(S(=O)(=O)c2ccc(F)c(F)c2F)CC1 | – | – | – | – | –
Cc1ccc(C(=O)Nc2nc(-c3ccccn3)cs2)o1 | – | – | – | – | –
COc1cc2ccccc2cc1C(=O)NC(=S)Nc1cccc(C(=O)O)c1C | – | – | – | – | –
ClC1(Cl)CC1CSc1nnc(-c2ccncc2)o1 (stereo not drawn) | – | – | – | – | –
N#Cc1c(-c2ccc(Cl)cc2)c2c([nH]c1=O)-c1ccccc1OC2 | – | – | – | – | –
COc1cc(NS(=O)(=O)c2ccc(NC(=S)NC(=O)/C=C/c3ccc(OC)c(OC)c3)cc2)ncn1 | – | – | – | – | –
CC(C)(C)[C@@H]1CCC(=O)N(CC[C@H](Sc2ccc(Br)cc2)c2ccccc2)CC1 | – | 82 | – | – | –
Cc1ccc(C(=O)N2CCN(c3ccc(NC(=O)c4cccnc4)cc3)CC2)cc1 | – | – | – | – | –
COc1ccc(NC(=O)CCNC(=O)C2CCN(S(=O)(=O)c3ccc(OC)cc3)CC2)cc1 | – | – | – | – | –
Cc1ccc2c(c1)cc1c(=O)n(CC(=O)NCCCc3ccccc3)nc(C)n12 | – | – | – | – | –
Cc1ccc(NC2CCCN(C(=O)c3cn(C)c4ccccc34)C2)cc1C (stereo not drawn) | – | – | – | – | –
C/C(=N\NC(=O)c1ccc2c(c1)OCO2)c1ccc2c(c1)OCO2 | – | – | – | – | 47.5
SMILES | dFosB activator | SR-BI DiI inh | SR-BI uptake up | CAL PDZ FP-1 | CAL PDZ FP-2
COC(=O)c1sc(S(=O)(=O)N2CCN(c3ccccc3F)CC2)c(C(=O)OC)c1C | – | – | – | – | ·
COc1ccc(CNC[C@@H](CCCCN(C)Cc2ccc(OC)cc2)N2C[C@H](c3ccccc3)N(CCc3ccc(Cl)c(Cl)c3)C(=O)C2=O)cc1 | 46 | – | – | – | –
Nc1nc(SCc2ccccc2)c2ncn(Cc3ccccc3)c2n1 | – | – | – | – | 41
COc1ccccc1C(=O)NCCC(=O)Nc1cccc(S(=O)(=O)N2CCCC2)c1 | – | – | – | – | –
O=C(CN1C(=O)C2CCCCC2C1=O)OCC(=O)c1ccc(F)cc1 (stereo not drawn) | – | – | – | – | –
COc1cccc(-c2sc3ccc(OC)cc3c2-c2ccc(OCCN3CCCC3)cc2)c1 | – | – | – | – | –
CCN(CC)CC(=O)Nn1c(C)nc2c(ncn2-c2ccccc2)c1=O | – | – | – | – | 51
COc1ccc(-n2nc(C(=O)NCC(=O)NC(C)C)c3ccccc3c2=O)cc1Cl | – | – | – | – | –
COc1ccc(NC(=O)CSc2nnc(Cc3ccccc3)c(=O)n2N)cc1OC | – | – | – | – | –
Cc1ccc(N2CCN(S(=O)(=O)c3ccc(-n4cnnn4)cc3)CC2)c(C)c1 | – | – | – | – | 79
COc1ccc(CCC(=O)NNC(=O)c2ccccn2)cc1OC | – | – | – | – | 98
COc1cc(NC(=O)CCCn2c(=S)[nH]c3ccccc3c2=O)cc(OC)c1OC | – | – | – | – | –
N#C/C(=C\c1ccc2c(c1)OCCO2)C(=O)Nc1nccs1 | – | – | – | – | –
COc1ccc(-c2[nH]ncc2N=Nc2cc(C)cc(C)c2)cc1 | – | 84 | – | – | –
O=C(N/N=C/c1cccc([N+](=O)[O-])c1)c1ccc(COc2ccccc2-c2ccccc2)cc1 | – | 74 | – | – | –
O=C(/C=C/c1ccco1)Nc1ccc2c(c1)OCO2 | – | – | – | · | 60
N#Cc1ccccc1NC(=O)C1SC(=Nc2ccccc2)C(C(=O)Nc2ccc(Cl)cc2)=C1N (stereo not drawn) | – | 108 | – | – | –
Cc1ccc(C(=O)Nc2ccc(C(=O)N/N=C/c3ccc(C)o3)cc2)cc1 | – | 80 | – | – | –
O=C(CN1C(=O)COc2ccc(Cl)cc21)NCC1CCCO1 (stereo not drawn) | – | – | – | – | 35
CCOC(=O)CCc1ccc(NC(=O)/C=C/c2ccc([N+](=O)[O-])o2)cc1 | – | 74 | – | – | –
Cc1nn(-c2ccccc2)c2c1C(c1ccc(O)c(O)c1)N1C(=N2)C(Nc2ccccc2)=Nc2ccccc21 (stereo not drawn) | – | – | – | – | –
COc1ccc(C(=O)OC2C(OC)OCC(O)C2O)cc1 (stereo not drawn) | – | – | – | – | 44
CCNC(=O)C1CC(=O)N(Cc2ccc3c(c2)OCO3)C(=Nc2ccc(F)cc2)S1 (stereo not drawn) | – | – | – | – | –
Cc1ccc2nc(NC(=O)CC3Oc4ccccc4NC3=O)sc2c1 (stereo not drawn) | – | · | · | – | –
Cc1ccc(S(=O)(=O)N2CCOCC2)cc1C(=O)OCC(=O)Nc1ccc2[nH]c(=O)[nH]c2c1 | – | – | – | – | –
c1ccc2c(c1)ccc1ccccc12 | – | – | – | – | –
COc1ccccc1OCCSc1nc2ccccc2n1CC(N)=O | – | – | – | · | 58.8
